Assay results: ChEMBL document CHEMBL2321743, “Novel hybrid-type antimicrobial agents targeting the switch region of bacterial RNA polymerase” (ACS Med Chem Lett, 2013)
Converted amounts (≈) assume the structure as drawn. The source made the active and inactive calls. The calls are words filed in the database; no cut-off is given here.

Experiments:
Bacillus spizizenii [1] = assay: Antibacterial activity against Bacillus subtilis ATCC 6633 at 30 ug/disk after 12 hrs by paper disk diffusion assay; type: functional; settings: for zone of inhibition at 30 µg/disc: ATCC 6633, 12 h, read-out: DIZ
Outline: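 Test compounds dissolved in MeOH and applied to paper disks at 30 μg/disk against Bacillus subtilis. Read-out is the diameter of the zone of complete growth inhibition.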

Serratia marcescens = assay: Antibacterial activity against Serratia marcescens ATCC 13880 after 24 hrs by broth microdilution method; type: functional; settings: ATCC 13880, 24 h
Staphylococcus aureus = assay: Antibacterial activity against Staphylococcus aureus ATCC 29213 after 24 hrs by broth microdilution method; type: functional; settings: ATCC 29213, 24 h
Micrococcus luteus = assay: Antibacterial activity against Micrococcus luteus ATCC 9341 after 24 hrs by broth microdilution method; type: functional; settings: ATCC 9341, 24 h
[2] = Inhibition of Escherichia coli RNA polymerase after 1 hr by fluorescence assay
Outline: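 Assay uses E. coli RNA polymerase. IC50 is taken from three independent dose–response curves, each point measured in duplicate, and reported as mean ± SEM.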

Enterococcus faecalis = assay: Antibacterial activity against Enterococcus faecalis ATCC 29212 after 24 hrs by broth microdilution method; type: functional; settings: ATCC 29212, 24 h
Bacillus spizizenii [3] = assay: Antibacterial activity against Bacillus subtilis ATCC 6633 after 24 hrs by broth microdilution method; type: functional; settings: ATCC 6633, 24 h
Candida albicans = assay: Antifungal activity against Candida albicans ATCC 10231 after 48 hrs by broth microdilution method; type: functional; settings: ATCC 10231, 48 h
Escherichia coli = assay: Antibacterial activity against Escherichia coli ATCC 25922 after 24 hrs by broth microdilution method; type: functional; settings: ATCC 25922, 24 h
Pseudomonas aeruginosa = assay: Antibacterial activity against Pseudomonas aeruginosa ATCC 27853 after 24 hrs by broth microdilution method; type: functional; settings: ATCC 27853, 24 h

With Cc1cc(O)c(C(=O)NCCCCCCC(=O)O)c(=O)o1 the “diameter of the inhibition zone (DIZ)” value (Bacillus spizizenii [1]) was “inactive”.

In the case of Cc1cc(O)c(C(=O)CCCCCCC(=O)NC2=C3SS(=O)(=O)C=C3NC2=O)c(=O)o1, the “diameter of the inhibition zone (DIZ)” value (Bacillus spizizenii [1]) is reported as “inactive”.

With CCCCCCCCC(=O)c1c(O)cc(CCCCCC(=O)O)oc1=O the “diameter of the inhibition zone (DIZ)” value (Bacillus spizizenii [1]) was “Active”.

With CCCC/C(C)=C/C=C(\C)C(=O)c1c(O)cc(C(C)CC/C=C/NC(=O)OC)oc1=O (racemic) the “diameter of the inhibition zone (DIZ)” value (Bacillus spizizenii [1]) was “Active”.

O=C(CCCCCCCO)Nc1c2sscc-2[nH]c1=O gave a zone of inhibition at 30 µg/disc (Bacillus spizizenii [1]) of 9 mm.

In the case of Cc1cc(O)c(C(=O)CCCCCCCC(=O)N2CCCCC2)c(=O)o1, the “diameter of the inhibition zone (DIZ)” value (Bacillus spizizenii [1]) is reported as “inactive”.

Cc1cc(O)c(C(=O)CCCCC(=O)Nc2c3sscc-3[nH]c2=O)c(=O)o1 gave an MIC (Serratia marcescens) of 128 µg/mL (≈ 313 µM), a zone of inhibition at 30 µg/disc (Bacillus spizizenii [1]) of 14 mm and an MIC (Staphylococcus aureus) of 64 µg/mL (≈ 157 µM). The MIC (Micrococcus luteus) was 8 µg/mL (≈ 19.6 µM), the IC50 [2] was greater than 2000 µM and the MIC (Enterococcus faecalis) was 16 µg/mL (≈ 39.2 µM). The MIC (Bacillus spizizenii [3]) was 64 µg/mL (≈ 157 µM), the MIC (Candida albicans) was 128 µg/mL (≈ 313 µM) and the MIC (Escherichia coli) was 128 µg/mL (≈ 313 µM). The MIC (Pseudomonas aeruginosa) was 64 µg/mL (≈ 157 µM).

For C=CCCCC(=O)c1c(O)cc(C)oc1=O, the zone of inhibition at 30 µg/disc (Bacillus spizizenii [1]) was 9 mm.

For Cc1cc(O)c(C(=O)CCCCCCC(=O)Nc2c3sscc-3[nH]c2=O)c(=O)o1, the zone of inhibition at 30 µg/disc (Bacillus spizizenii [1]) was 11 mm.

In the case of Cc1cc(O)c(C(=O)CCCCCCC(=O)O)c(=O)o1, the “diameter of the inhibition zone (DIZ)” value (Bacillus spizizenii [1]) is reported as “inactive”.

With C=CCCCc1cc(O)c(C(=O)CCCCCCC(=O)O)c(=O)o1 the “diameter of the inhibition zone (DIZ)” value (Bacillus spizizenii [1]) was “inactive”.

CCCCCCCCC(=O)c1c(O)cc(CCCCCC(=O)Nc2c3sscc-3[nH]c2=O)oc1=O showed a zone of inhibition at 30 µg/disc (Bacillus spizizenii [1]) of 9 mm.

With CCC(=O)c1c(O)cc(CCCC(=O)Nc2c3sscc-3[nH]c2=O)oc1=O the “diameter of the inhibition zone (DIZ)” value (Bacillus spizizenii [1]) was “inactive”.

CCCCCCCCC(=O)c1c(O)cc(C)oc1=O showed an MIC (Serratia marcescens) of 128 µg/mL (≈ 481 µM), a zone of inhibition at 30 µg/disc (Bacillus spizizenii [1]) of 12 mm and an MIC (Staphylococcus aureus) of 8 µg/mL (≈ 30 µM). For the same compound, the MIC (Micrococcus luteus) was 2 µg/mL (≈ 7.51 µM), the IC50 [2] was greater than 2000 µM and the MIC (Enterococcus faecalis) was 4 µg/mL (≈ 15 µM). For the same compound, the MIC (Bacillus spizizenii [3]) was 8 µg/mL (≈ 30 µM), the MIC (Candida albicans) was 64 µg/mL (≈ 240 µM) and the MIC (Escherichia coli) was 128 µg/mL (≈ 481 µM). For the same compound, the MIC (Pseudomonas aeruginosa) was 128 µg/mL (≈ 481 µM).

Cc1cc(O)c(C(=O)CCCCCCCC(=O)Nc2c3sscc-3[nH]c2=O)c(=O)o1 showed an MIC (Serratia marcescens) of no less than 256 µg/mL, a zone of inhibition at 30 µg/disc (Bacillus spizizenii [1]) of 15 mm and an MIC (Staphylococcus aureus) of 4 µg/mL (≈ 8.88 µM). It also gave an MIC (Micrococcus luteus) of 1 µg/mL (≈ 2.22 µM), an IC50 [2] of 14 µM and an MIC (Enterococcus faecalis) of 4 µg/mL (≈ 8.88 µM). For the same compound, the MIC (Bacillus spizizenii [3]) was 16 µg/mL (≈ 35.5 µM), the MIC (Candida albicans) was no less than 256 µg/mL and the MIC (Escherichia coli) was no less than 256 µg/mL. The MIC (Pseudomonas aeruginosa) was 128 µg/mL (≈ 284 µM).

C=CCCCc1cc(O)c(C(=O)CCCCCCC(=O)Nc2c3sscc-3[nH]c2=O)c(=O)o1 showed a zone of inhibition at 30 µg/disc (Bacillus spizizenii [1]) of 10 mm.

Work on CCCC/C(C)=C/C=C(\C)C(=O)c1c(O)cc([C@H](C)CC/C=C/NC(=O)OC)oc1=O [MYXOPYRONIN B] yielded an IC50 [2] of 24 µM.

For CCC(=O)c1c(O)cc(C)oc1=O, the “diameter of the inhibition zone (DIZ)” value (Bacillus spizizenii [1]) was “inactive”.

For CO[C@H]1/C=C/O[C@@]2(C)Oc3c(C)c(O)c4c(O)c(c(/C=N/N5CCN(C)CC5)c(O)c4c3C2=O)NC(=O)/C(C)=C\C=C\[C@H](C)[C@H](O)[C@@H](C)[C@@H](O)[C@@H](C)[C@H](OC(C)=O)[C@@H]1C [RIFAMPIN], the MIC (Serratia marcescens) was 32 µg/mL (≈ 38.9 µM), the zone of inhibition at 30 µg/disc (Bacillus spizizenii [1]) was 25 mm and the MIC (Staphylococcus aureus) was 0.5 µg/mL (≈ 0.608 µM). The MIC (Micrococcus luteus) was no more than 0.125 µg/mL, the IC50 [2] was 0.08 µM and the MIC (Enterococcus faecalis) was 1 µg/mL (≈ 1.22 µM). It also gave an MIC (Bacillus spizizenii [3]) of no more than 0.125 µg/mL, an MIC (Candida albicans) of no less than 256 µg/mL and an MIC (Escherichia coli) of 8 µg/mL (≈ 9.72 µM). It also gave an MIC (Pseudomonas aeruginosa) of 32 µg/mL (≈ 38.9 µM).

For Cc1cc(O)c(C(=O)NCCCCCCC(=O)Nc2c3sscc-3[nH]c2=O)c(=O)o1, the “diameter of the inhibition zone (DIZ)” value (Bacillus spizizenii [1]) was “Active”.
